PKA inh: inhibitors of human PKA kinase activity, primary screen, biochemical, ATP-depletion luminescence, Kemptide substrate. inhibition, % at 6 µM. cAMP-dependent protein kinase catalytic subunit alpha (Homo sapiens), P17612. PKA Kemptide phosphorylation, Kinase-Glo ATP luminescence. 65,000 compounds, 0.1% hits;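 active = inhibition above the screen-wide mean inhibition plus 3 SD, cut at about 21% in these data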
JNK3 blocker: JNK3 kinase activity inhibitors, primary screen, biochemical, human, purified enzyme; HTS; inhibition, % at 8 µM; 60,000 compounds, 0.61% hits; Mitogen-activated protein kinase 10 (Homo sapiens), P53779; AID 746, 2007; in the data active = inhibition above about 17%;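 also: 0% = DMSO and 100% = reference inhibitor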
TNAP act DEA: human TNAP enzyme activators, primary screen, biochemical, luminescent, intermediate phosphate acceptor level; purified TNAP, CDP-star luminescence, 100 mM DEA, 30 min; active compounds read high; scale: 0 levamisole-inhibited, 1 vehicle-only enzyme; Alkaline phosphatase, tissue-nonspecific isozyme (Homo sapiens), P05186; activation factor at 20 µM; 64,000 tested, under 10 active;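 active = activation factor of at least 2 at 20 µM, relative to controls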
Target sequence (P05186 whole entry, looked up): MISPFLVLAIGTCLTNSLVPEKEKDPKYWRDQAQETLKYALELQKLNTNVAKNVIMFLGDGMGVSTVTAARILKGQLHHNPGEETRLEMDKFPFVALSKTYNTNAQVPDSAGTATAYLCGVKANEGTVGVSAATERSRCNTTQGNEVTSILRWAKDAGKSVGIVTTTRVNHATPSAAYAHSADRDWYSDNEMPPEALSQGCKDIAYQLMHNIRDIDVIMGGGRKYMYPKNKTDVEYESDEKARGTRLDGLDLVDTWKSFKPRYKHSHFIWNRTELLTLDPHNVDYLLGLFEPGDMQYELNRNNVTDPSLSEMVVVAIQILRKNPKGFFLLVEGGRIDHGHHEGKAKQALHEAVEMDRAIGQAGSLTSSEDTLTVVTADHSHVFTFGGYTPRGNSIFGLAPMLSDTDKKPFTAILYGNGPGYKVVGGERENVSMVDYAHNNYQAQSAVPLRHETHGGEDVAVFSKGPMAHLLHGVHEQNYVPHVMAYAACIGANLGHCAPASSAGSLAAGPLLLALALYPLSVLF
HEK293 NFkB inh: inhibitors of PMA/ionomycin-induced NF-kB reporter, primary screen, antigen receptor NF-kB inhibitor project, cell-based, HEK-293 luciferase reporter, luminescence; HEK-293 NF-kB luciferase reporter; inhibition, % at 3 µM; 62,000 compounds, 0.21% hits;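 active = inhibition above the mean of all tested compounds plus 3 SD, cut at about 40% in these data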;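 also: 0% = stimulated DMSO wells and 100% = 10 µM reference inhibitor 5653914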
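Reagent: PMA plus ionomycin mix as NF-kB-activating stimulus. Assay system: NF-kB luciferase reporter HEK-293 cells. Technique: luminescence from luciferase substrate reagent. Incubation: 1 h compound pre-incubation, 16 h PMA/ionomycin at 37 °C. Benchmarks: DMSO only as uninhibited control, 10 µM reference inhibitor as full inhibition. Repeats: tested once.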
Hsp90 inh: tumor Hsp90 inhibitors, primary screen, cell lysate, fluorescence polarization, NCI-N417 lysate; AID 429, 2006; Cy3B-geldanamycin FP displacement; 64,000 compounds, 0.35% hits; inhibition, % at 30 µM; Heat shock protein HSP 90-alpha (Homo sapiens), P07900;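 active = inhibition above 50%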;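 also: 0% = tracer plus lysate wells and 100% = tracer alone without lysate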
ROCK2 inh: inhibitors of human ROCK2 kinase, primary screen, biochemical, high-throughput, luminescence | Rho-associated protein kinase 2 (Homo sapiens), O75116 | purified ROCK2, Kinase-Glo ATP depletion luminescence | inhibition, % at 6 µM | 60,000 compounds, 0.35% hits;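 active = inhibition above the screen-wide mean inhibition plus 3 SD, cut at about 18% in these data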;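 also: plate controls were DMSO wells for no effect and Y-27632 control wells after no-enzyme background subtraction for full effect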
Active calls of the source: *; x = not tested or not shown. Hits are enriched below; roughly 0.94% of the tested compounds scored in any of these assays.

SMILES	PKA inh	JNK3 blocker	TNAP act DEA	HEK293 NFkB inh	Hsp90 inh	ROCK2 inh
O=C(CN1C(=O)CCC1=O)Nc1nc(-c2nc3ccccc3s2)cs1	5	3	0.9	-11	-3	2
COc1cccc(C=Nc2cccnc2)c1O	-1	5	1	46*	2	3
Fc1ccc(C(OCCCc2cnc[nH]2)c2ccc(F)cc2)cc1	x	x	x	x	-3	x
O=C(CCCOc1ccccc1)Nc1ccncc1	30*	-6	1	-1	0	33*
Brc1ccc(-c2nn3c(-c4ccco4)nnc3s2)o1	0	25*	0.9	5	-1	4
NC(=NCCC[C@H](N)C(=O)O)NO	x	x	x	x	-1	x
Cn1c(=O)c2c(nc(/C=C/c3cccc(Cl)c3)n2C)n(C)c1=O	x	x	x	x	-2	x
OC[C@H]1O[C@@H](n2cnc3c(NCCc4ccccc4)ncnc32)C(O)[C@H]1O (stereo partly drawn)	x	x	x	x	0	x
Cc1cccc(NC(=O)c2c(O)c3cccc4c3n(c2=O)CCC4)n1	10	8	1	13	50*	2
COc1ccc(NCc2cc3cc(OC)ccc3[nH]c2=O)cc1	3	-2	0.9	4	88*	-5
Cc1cc(NC(=O)CSc2nc(-c3ccccc3)cs2)no1	12	2	0.7	7	-4	18*
CCCCCCCCCCCCCCCCCCNC(=O)OCC(COP(=O)([O-])OCC[n+]1ccsc1)OC (stereo not drawn)	x	x	x	x	2	x
c1ccc2nc3c(nc2c1)c1ccccc1n3CCN1CCOCC1	7	18*	1	-31	-22	1
Fc1cc2nccnc2cc1N1CCSCC1	12	23*	0.9	8	-5	10
O=C1c2ccccc2C(Nc2ccc3c(c2)OCO3)N1Cc1ccc2c(c1)OCO2 (stereo not drawn)	6	1	0.8	21	51*	3
Cc1cc(N2C(=O)CCC2=O)n(-c2ccccc2)n1	-5	-4	0.9	16	-2	-3
O=C(O)c1cc(NCc2ccc3c(c2)OCO3)ccc1N1CCOCC1	7	2	0.9	17	1	51*
COc1ccc2[nH]c3ccccc3c2c1	0	-3	0.7	5	0	2
CCOC(=O)c1sc2nc(N3CCOCC3)c3c(c2c1N)CCCC3	5	-5	0.9	4	-4	4
CCOC(=O)C1=C(C)NC(=O)NC1c1ccc(OC)c(Cl)c1 (stereo not drawn)	10	4	0.9	3	-1	10
COc1ccc(S(=O)(=O)N(C)CC(=O)N2CCC(C(N)=O)CC2)cc1Cl	6	1	0.9	5	73*	9
COC1=C(OC)C(=O)c2ccccc2C1=O	x	x	x	x	93*	x
COc1ccc2[nH]c(=O)c3c(c2c1)OC(C)(C)C=C3	16	5	0.9	30	3	23*
COc1cc(NCCCN(CC(C)C)CC(C)C)c2ncccc2c1Cl	x	x	x	x	10	x
Cc1ccc2nc(C)cc(OCC(=O)O)c2c1	-4	-2	0.9	21	-1	-2
SMILES	PKA inh	JNK3 blocker	TNAP act DEA	HEK293 NFkB inh	Hsp90 inh	ROCK2 inh
NC(=O)c1sc2nc(N3CCCCC3)c3c(c2c1N)CCCC3	27*	6	0.8	13	-5	42*
N[C@@H](CC(=O)O)C(=O)O	x	x	x	x	-3	x
CCN(CC)c1ccc2c(c1)OC(N)=C(C#N)C2c1cccnc1 (stereo not drawn)	3	-6	0.9	53*	-31	-4
Fc1cc2nc(-c3ccncc3)[nH]c2cc1F	24*	x	0.9	22	x	x
COc1ccccc1NC(=O)COc1ccc(CO)cc1Cl	6	19*	0.9	7	-6	0
CCN(CC)CCNC(=O)CCCCn1c(=S)[nH]c2c([nH]c3ccc(OC)cc32)c1=O	13	1	0.9	13	0	30*
CC(C)C(NC(=O)C1CCCCC1)C(=O)Nc1ccncc1 (stereo not drawn)	14	-1	1	17	-5	76*
CC(COc1ccc(/C=C/c2ccccc2)cc1)[N+](C)(C)C (stereo not drawn)	x	x	x	x	0	x
Cc1nnc(SCCn2c(N3CC(C)CC(C)C3)nc3c2c(=O)n(C)c(=O)n3C)s1 (stereo not drawn)	-6	3	0.9	-7	68*	-1
COc1ccccc1CCNC(=O)c1cnn2c(C(F)F)cc(C)nc12	-8	7	1	20	-4	0
C[C@@H]1C(=O)NC2=Nc3cccc(Cl)c3CN21	x	x	x	x	2	x
OC[C@H]1O[C@@H](n2cnc3c(NC4CCCC4)ncnc32)C(O)[C@H]1O (stereo partly drawn)	x	x	x	x	3	x
CCc1cc2c(=O)[nH]cnc2s1	23*	3	0.9	6	-7	51*
CCOc1ccccc1NC(=O)Cn1nnc(C(=O)Nc2ccc(C)cc2)c1N	10	-2	0.9	24	-1	7
[Li+]	x	x	x	x	1	x
Clc1ccc(-c2nn3c(-c4ccncc4)nnc3s2)c(Cl)c1	5	-2	0.9	16	-3	8
O=C(c1sc2ccccc2c1Cl)N(Cc1ccco1)C1CCS(=O)(=O)C1 (stereo not drawn)	2	9	0.9	9	54*	-6
Cc1cc(C(=O)CN2C(=O)NC3(CCCCC3)C2=O)c(C)n1Cc1ccc2c(c1)OCO2	11	-5	0.9	15	-4	22*
COC(=O)c1c(-c2cc(OC)c(OC)c(OC)c2)c2ccnc(OCc3ncccn3)c2c(=O)n1Cc1ccnc(C)c1	x	x	x	x	3	x
O=c1cc(N2CCOCC2)oc2c(-c3ccccc3)cccc12	x	x	x	x	2	x
CCOC(=O)c1c(C)[nH]c2ccc(O)cc12	9	18*	0.9	9	-1	13
CCOCc1cc(C2NC(=O)NC(C)=C2C(=O)OCC)ccc1OC (stereo not drawn)	-1	-6	1	10	-3	0
Clc1ccccc1-c1nnc2sc(-c3cccs3)nn12	0	8	0.9	21	-1	-2
c1ccc(-c2cccc(-c3ccccn3)n2)nc1	-5	-2	1.1	86*	2	1
